Test results: ChEMBL document CHEMBL2424574, “Structure-activity relationships and pharmacophore model of a noncompetitive pyrazoline containing class of GluN2C/GluN2D selective antagonists” (J Med Chem, 2013)

Legend:
Plasma [1] = test: Metabolic stability in mouse plasma after 2 hrs; format: ADME, cell-free
In short: (§1)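 Stability followed in human, rat or mouse plasma over a 2-hour time course.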

Plasma [2] = test: Metabolic stability in rat plasma after 2 hrs; format: ADME, cell-free; in short: as §1
[3] = target: 5-hydroxytryptamine receptor 6 (Homo sapiens, UniProt P50406); test: Inhibition of 5HT6 receptor (unknown origin)
In short: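 Radioligand panel screening was run through the NIMH Psychoactive Drug Screening Program with compounds at 5 µM.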

Rattus norvegicus = organism: Rattus norvegicus; test: Selectivity ratio of IC50 for recombinant rat GluN2B receptor to IC50 for recombinant rat GluN2D receptor
In short: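 Rat GluN1 co-expressed with GluN2A, GluN2B or GluN2D in Xenopus oocytes. Two-electrode voltage clamp at −40 mV in 90 NaCl, 1 KCl, 0.5 BaCl2, 0.005 EDTA, 10 HEPES (mM), pH 7.4, 23 °C; final DMSO 0.1–0.05%. IC50s came from Hill fits to averaged composite concentration-response curves (5–24 oocytes, 2–4 frogs). Ratio is GluN2A or GluN2B IC50 over GluN2D IC50.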

[4] = target: Glutamate receptor ionotropic, NMDA 2B (Rattus norvegicus, UniProt P35439+Q00960); test: Negative allosteric modulation of recombinant rat GluN2B receptor expressed in Xenopus laevis oocytes by two-electrode voltage clamp method; format: cell-based, Oocyte
In short: (§2)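 Two-electrode voltage clamp of Xenopus oocytes expressing rat GluN1 with GluN2A, 2B, 2C or 2D. Holding potential −40 mV in recording solution (mM: 90 NaCl, 1 KCl, 0.5 BaCl2, 0.005 EDTA, 10 HEPES, pH 7.4, 23 °C). Compounds diluted from 20 mM DMSO stocks to 0.05–0.1% final DMSO. IC50 from a Hill fit to the averaged composite concentration–response curve, 5–24 oocytes from 2–4 frogs.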

[5] = target: Glutamate receptor ionotropic, NMDA 2D (Rattus norvegicus, UniProt P35439+Q62645); test: Negative allosteric modulation of recombinant rat GluN2D receptor expressed in Xenopus laevis oocytes by two-electrode voltage clamp method; format: cell-based, Oocyte; in short: as §2
[6] = target: P2X purinoceptor 2 (Rattus norvegicus) (UniProt P49653); test: Inhibition of rat purinergic receptor P2X subunit-2 expressed in Xenopus laevis oocytes assessed as inhibition of ATP-induced current at 3 uM by two-electrode voltage clamp method; values are per cent of control; details: Oocyte
[7] = target: Glutamate receptor ionotropic, kainate 2 (Homo sapiens) (UniProt Q13002); test: Inhibition of GluK2 receptor (unknown origin) expressed in Xenopus laevis oocytes assessed as inhibition of glutamate-induced current at 3 uM by two-electrode voltage clamp method; values are per cent of control; details: Oocyte
[8] = target: Glutamate receptor ionotropic, kainate 1 (Homo sapiens) (UniProt P39086); test: Inhibition of GluK1 receptor (unknown origin) expressed in Xenopus laevis oocytes assessed as inhibition of glutamate-induced current at 3 uM by two-electrode voltage clamp method; values are per cent of control; details: Oocyte
[9] = target: Glutamate receptor 4 (Homo sapiens) (UniProt P48058); test: Inhibition of GluA4 receptor (unknown origin) expressed in Xenopus laevis oocytes assessed as inhibition of glutamate-induced current at 3 uM by two-electrode voltage clamp method; values are per cent of control; details: Oocyte
[10] = target: Glutamate receptor 3 (Homo sapiens) (UniProt P42263); test: Inhibition of GluA3 receptor (unknown origin) expressed in Xenopus laevis oocytes assessed as inhibition of glutamate-induced current at 3 uM by two-electrode voltage clamp method; values are per cent of control; details: Oocyte
[11] = target: Glutamate receptor 2 (Homo sapiens) (UniProt P42262); test: Inhibition of GluA2 receptor (unknown origin) expressed in Xenopus laevis oocytes assessed as inhibition of glutamate-induced current at 3 uM by two-electrode voltage clamp method; values are per cent of control; details: Oocyte
[12] = target: P2X purinoceptor 2 (Homo sapiens) (UniProt Q9UBL9); test: Inhibition of human purinergic receptor P2X subunit-2 expressed in Xenopus laevis oocytes assessed as inhibition of ATP-induced current at 3 uM by two-electrode voltage clamp method; values are per cent of control; details: Oocyte
[13] = target: Gamma-aminobutyric acid receptor subunit rho-1 (Homo sapiens) (UniProt P24046); test: Inhibition of human GABA C receptor subunit rho-1 receptor expressed in Xenopus laevis oocytes assessed as inhibition of GABA-induced current at 3 uM by two-electrode voltage clamp method; values are per cent of control; details: Oocyte
[14] = target: 5-hydroxytryptamine receptor 3A (Homo sapiens) (UniProt P46098); test: Inhibition of serotonin 5-HT3A receptor (unknown origin) expressed in Xenopus laevis oocytes assessed as inhibition of serotonin-induced current at 3 uM by two-electrode voltage clamp method; values are per cent of control; details: Oocyte
[15] = target: Ionotropic glutamate receptor NMDA 1/2C (Homo sapiens) (UniProt Q05586+Q14957); test: Inhibition of GluN1/GluN2C receptor (unknown origin) expressed in Xenopus laevis oocytes assessed as inhibition of glutamate/glycine-induced current at 3 uM by two-electrode voltage clamp method; values are per cent of control; details: Oocyte
[16] = target: Glutamate NMDA receptor; GRIN1/GRIN2A (Homo sapiens) (UniProt Q05586+Q12879); test: Inhibition of GluN1/GluN2A receptor (unknown origin) expressed in Xenopus laevis oocytes assessed as inhibition of glutamate/glycine-induced current at 3 uM by two-electrode voltage clamp method; values are per cent of control; details: Oocyte
[17] = target: Glycine receptor subunit alpha-1 (Homo sapiens) (UniProt P23415); test: Inhibition of glycine receptor subunit alpha-1 (unknown origin) expressed in Xenopus laevis oocytes assessed as inhibition of glycine-induced current at 3 uM by two-electrode voltage clamp method; values are per cent of control; details: Oocyte
[18] = target: Neuronal acetylcholine receptor; alpha4/beta2 (Homo sapiens) (UniProt P17787+P43681); test: Inhibition of human nicotinic acetylcholine receptor subunit alpha-4 beta-2 expressed in Xenopus laevis oocytes assessed as inhibition of acetylcholine-induced current at 3 uM by two-electrode voltage clamp method; values are per cent of control; details: Oocyte
Oocyte = test: Inhibition of gamma-aminobutyric acid receptor A […] (unknown origin) expressed in Xenopus laevis oocytes assessed as inhibition of GABA-induced current at 3 uM by two-electrode voltage clamp method; values are per cent of control; details: Homo sapiens
[19] = target: Neuronal acetylcholine receptor; alpha9/alpha10 (Homo sapiens) (UniProt Q9UGM1+Q9GZZ6); test: Inhibition of nicotinic acetylcholine receptor subunit alpha-9 alpha-10 (unknown origin) expressed in Xenopus laevis oocytes assessed as inhibition of acetylcholine-induced current at 3 uM by two-electrode voltage clamp method; values are per cent of control; details: Oocyte

Sequence of Glycine receptor subunit alpha-1 (Homo sapiens) (P23415 whole entry): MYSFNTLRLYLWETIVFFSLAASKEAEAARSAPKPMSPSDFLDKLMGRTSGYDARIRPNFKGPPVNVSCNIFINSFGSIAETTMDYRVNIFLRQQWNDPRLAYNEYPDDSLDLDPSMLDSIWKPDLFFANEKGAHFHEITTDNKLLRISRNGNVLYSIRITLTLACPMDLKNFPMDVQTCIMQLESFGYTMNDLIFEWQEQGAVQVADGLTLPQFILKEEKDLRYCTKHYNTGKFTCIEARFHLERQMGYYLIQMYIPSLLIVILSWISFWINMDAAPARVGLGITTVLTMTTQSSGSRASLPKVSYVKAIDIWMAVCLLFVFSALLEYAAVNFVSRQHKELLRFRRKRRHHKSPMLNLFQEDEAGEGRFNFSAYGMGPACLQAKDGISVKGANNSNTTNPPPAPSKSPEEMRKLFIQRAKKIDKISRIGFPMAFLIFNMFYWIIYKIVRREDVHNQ
Sequence of Glutamate receptor ionotropic, NMDA 2D (Q62645 whole entry, one chain of several): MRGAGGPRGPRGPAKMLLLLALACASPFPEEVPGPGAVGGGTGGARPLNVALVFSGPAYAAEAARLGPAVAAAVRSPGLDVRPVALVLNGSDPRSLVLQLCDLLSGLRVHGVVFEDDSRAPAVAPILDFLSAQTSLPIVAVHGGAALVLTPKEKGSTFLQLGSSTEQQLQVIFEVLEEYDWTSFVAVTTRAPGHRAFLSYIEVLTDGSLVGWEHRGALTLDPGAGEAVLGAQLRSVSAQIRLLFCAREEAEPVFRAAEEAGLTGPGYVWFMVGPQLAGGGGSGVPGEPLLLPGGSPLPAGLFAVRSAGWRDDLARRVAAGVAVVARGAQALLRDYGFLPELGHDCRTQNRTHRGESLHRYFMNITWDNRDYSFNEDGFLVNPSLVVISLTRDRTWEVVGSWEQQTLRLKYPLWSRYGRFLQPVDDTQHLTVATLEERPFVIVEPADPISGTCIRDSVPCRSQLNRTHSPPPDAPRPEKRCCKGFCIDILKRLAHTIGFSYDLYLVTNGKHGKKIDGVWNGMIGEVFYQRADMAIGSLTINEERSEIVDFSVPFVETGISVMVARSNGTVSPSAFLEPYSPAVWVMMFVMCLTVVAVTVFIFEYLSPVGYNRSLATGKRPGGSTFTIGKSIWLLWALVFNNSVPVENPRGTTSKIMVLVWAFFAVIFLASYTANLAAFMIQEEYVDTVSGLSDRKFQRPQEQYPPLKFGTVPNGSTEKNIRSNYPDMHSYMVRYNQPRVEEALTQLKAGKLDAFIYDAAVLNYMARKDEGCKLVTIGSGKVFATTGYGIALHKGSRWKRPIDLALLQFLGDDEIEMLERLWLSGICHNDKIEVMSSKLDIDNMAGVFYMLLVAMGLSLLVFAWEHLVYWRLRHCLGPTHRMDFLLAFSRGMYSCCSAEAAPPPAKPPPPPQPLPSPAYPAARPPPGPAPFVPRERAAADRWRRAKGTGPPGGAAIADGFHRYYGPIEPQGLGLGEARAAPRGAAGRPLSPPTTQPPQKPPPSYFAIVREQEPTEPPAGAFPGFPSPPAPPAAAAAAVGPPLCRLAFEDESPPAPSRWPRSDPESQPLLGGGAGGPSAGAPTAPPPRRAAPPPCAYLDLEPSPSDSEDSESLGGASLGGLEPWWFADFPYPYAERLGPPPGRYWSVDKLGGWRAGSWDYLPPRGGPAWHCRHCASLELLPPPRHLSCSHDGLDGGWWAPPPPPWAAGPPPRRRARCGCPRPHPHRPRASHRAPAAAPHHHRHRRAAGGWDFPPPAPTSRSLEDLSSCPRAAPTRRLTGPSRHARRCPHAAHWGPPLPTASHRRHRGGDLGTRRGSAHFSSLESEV
Sequence of Glutamate receptor 4 (Homo sapiens) (P48058 whole entry): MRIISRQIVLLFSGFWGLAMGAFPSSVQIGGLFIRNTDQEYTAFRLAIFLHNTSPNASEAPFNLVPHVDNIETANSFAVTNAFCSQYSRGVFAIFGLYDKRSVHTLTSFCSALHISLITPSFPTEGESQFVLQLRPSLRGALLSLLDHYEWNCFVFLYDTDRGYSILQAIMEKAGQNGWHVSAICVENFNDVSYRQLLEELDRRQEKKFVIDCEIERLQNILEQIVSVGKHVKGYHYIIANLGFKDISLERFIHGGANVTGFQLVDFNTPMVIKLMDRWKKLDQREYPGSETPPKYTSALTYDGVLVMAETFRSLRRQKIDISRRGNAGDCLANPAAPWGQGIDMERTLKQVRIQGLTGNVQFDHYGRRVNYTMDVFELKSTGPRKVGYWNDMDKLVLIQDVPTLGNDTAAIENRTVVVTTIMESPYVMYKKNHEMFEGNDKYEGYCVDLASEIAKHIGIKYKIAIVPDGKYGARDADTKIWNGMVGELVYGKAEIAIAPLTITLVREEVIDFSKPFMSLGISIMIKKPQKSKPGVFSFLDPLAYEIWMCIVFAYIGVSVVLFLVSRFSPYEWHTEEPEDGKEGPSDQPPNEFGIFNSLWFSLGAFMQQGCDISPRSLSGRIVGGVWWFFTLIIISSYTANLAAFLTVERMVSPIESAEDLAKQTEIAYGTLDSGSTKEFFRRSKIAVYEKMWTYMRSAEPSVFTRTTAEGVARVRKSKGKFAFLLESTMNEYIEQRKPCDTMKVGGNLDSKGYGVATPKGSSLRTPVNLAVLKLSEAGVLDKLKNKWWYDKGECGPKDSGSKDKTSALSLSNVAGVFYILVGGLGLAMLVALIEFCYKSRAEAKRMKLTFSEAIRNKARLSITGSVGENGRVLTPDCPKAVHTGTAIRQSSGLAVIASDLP
Sequence of P2X purinoceptor 2 (Homo sapiens) (Q9UBL9 whole entry): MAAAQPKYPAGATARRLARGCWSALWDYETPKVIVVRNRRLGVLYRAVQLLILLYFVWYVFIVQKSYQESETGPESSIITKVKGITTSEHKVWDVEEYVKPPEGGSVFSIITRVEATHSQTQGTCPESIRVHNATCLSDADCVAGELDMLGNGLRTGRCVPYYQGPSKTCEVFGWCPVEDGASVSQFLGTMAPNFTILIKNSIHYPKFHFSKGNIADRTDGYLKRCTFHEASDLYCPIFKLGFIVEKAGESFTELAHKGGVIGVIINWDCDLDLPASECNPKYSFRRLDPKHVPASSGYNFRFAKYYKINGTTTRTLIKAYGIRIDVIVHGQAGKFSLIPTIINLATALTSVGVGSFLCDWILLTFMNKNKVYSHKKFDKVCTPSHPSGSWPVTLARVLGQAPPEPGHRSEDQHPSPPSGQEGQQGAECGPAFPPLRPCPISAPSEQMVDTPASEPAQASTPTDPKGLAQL
Sequence of Glutamate receptor 2 (Homo sapiens) (P42262 whole entry): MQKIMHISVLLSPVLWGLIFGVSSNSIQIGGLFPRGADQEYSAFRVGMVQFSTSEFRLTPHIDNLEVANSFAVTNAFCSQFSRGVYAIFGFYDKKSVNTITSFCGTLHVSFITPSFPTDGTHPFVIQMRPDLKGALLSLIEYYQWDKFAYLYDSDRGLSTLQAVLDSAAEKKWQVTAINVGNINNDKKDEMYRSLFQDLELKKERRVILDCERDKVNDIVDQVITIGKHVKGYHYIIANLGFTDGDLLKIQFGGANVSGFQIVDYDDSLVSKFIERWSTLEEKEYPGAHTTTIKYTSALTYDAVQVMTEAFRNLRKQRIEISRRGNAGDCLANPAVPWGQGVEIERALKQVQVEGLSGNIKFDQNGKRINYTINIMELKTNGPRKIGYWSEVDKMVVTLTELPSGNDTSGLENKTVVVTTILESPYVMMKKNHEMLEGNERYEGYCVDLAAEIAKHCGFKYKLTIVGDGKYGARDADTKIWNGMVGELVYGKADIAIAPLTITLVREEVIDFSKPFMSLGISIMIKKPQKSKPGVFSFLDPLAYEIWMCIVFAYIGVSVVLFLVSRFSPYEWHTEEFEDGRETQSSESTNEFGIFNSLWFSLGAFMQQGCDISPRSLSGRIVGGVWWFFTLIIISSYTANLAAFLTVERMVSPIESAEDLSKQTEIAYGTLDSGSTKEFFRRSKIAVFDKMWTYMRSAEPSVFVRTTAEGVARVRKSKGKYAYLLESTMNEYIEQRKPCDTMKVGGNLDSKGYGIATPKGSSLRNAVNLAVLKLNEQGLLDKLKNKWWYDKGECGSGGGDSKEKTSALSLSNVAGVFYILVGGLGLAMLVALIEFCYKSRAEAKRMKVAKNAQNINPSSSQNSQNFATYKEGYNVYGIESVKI
Sequence of Glutamate receptor 3 (Homo sapiens) (P42263 whole entry): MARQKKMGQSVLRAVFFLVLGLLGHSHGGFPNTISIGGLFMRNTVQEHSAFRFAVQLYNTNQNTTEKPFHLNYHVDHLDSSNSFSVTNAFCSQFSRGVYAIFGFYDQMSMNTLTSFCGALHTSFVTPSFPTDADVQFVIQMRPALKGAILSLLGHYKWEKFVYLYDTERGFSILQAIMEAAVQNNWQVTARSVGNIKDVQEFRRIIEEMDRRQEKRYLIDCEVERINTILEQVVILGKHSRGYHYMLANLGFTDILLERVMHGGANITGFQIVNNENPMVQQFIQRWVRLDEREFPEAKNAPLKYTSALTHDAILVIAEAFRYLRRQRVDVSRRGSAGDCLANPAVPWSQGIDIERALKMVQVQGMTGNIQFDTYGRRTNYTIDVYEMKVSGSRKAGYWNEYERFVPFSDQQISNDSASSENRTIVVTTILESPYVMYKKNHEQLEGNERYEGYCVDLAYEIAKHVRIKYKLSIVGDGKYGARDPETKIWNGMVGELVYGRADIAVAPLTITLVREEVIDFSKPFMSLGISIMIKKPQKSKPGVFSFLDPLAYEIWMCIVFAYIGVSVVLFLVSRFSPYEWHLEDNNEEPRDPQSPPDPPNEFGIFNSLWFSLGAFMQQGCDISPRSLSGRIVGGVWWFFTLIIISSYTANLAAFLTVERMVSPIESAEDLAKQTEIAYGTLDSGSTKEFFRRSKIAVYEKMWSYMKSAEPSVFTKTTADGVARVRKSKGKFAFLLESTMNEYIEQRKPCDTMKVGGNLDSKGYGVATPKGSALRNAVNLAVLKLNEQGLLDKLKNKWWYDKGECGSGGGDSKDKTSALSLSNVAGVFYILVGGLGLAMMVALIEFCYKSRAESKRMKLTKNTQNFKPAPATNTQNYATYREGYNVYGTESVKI

Structure (SMILES) | Stability (Plasma [1]) | Stability (Plasma [2]) | Ki [3] [µM] | Ratio IC50 (Rattus norvegicus) | IC50 [4] [µM] | IC50 [5] [µM] | residual activity [6] [%] | residual activity [7] [%] | residual activity [8] [%] | residual activity [9] [%] | residual activity [10] [%] | residual activity [11] [%] | residual activity [12] [%] | residual activity [13] [%] | residual activity [14] [%] | residual activity [15] [%] | residual activity [16] [%] | residual activity [17] [%] | residual activity [18] [%] | residual activity (Oocyte) [%] | further results
O=C(O)CCC(=O)N1N=C(c2c(-c3ccc(Cl)cc3)c3ccccc3[nH]c2=O)CC1c1ccc(Cl)cc1 (racemic) | Stable | Stable | > 10 | 50 | 22 | 0.44 | 97 | 97 | 97 | 96 | 99 | 98 | 113 | 99 | 95 | 21 | 89 | 101 | 79 | 97 | residual activity [19]: 67%
O=C(O)/C=C/C(=O)N1N=C(c2c(-c3ccc(Br)cc3)c3ccccc3[nH]c2=O)CC1c1ccc(Cl)cc1 (racemic) | Stable | Stable | > 10 | 63 | 12 | 0.19 | 96 | 97 | 100 | 97 | 100 | 96 | 100 | 97 | 95 | 26 | 89 | 99 | 82 | 95 | residual activity [19]: 72%
